Published values of several laboratories.
Compare with care: the assays were run in different laboratories.

With `N=C(N)NCCC[C@H](NC(=O)[C@H](Cc1ccccc1)NC(=O)[C@H](CCC(N)=O)NC(=O)OCc1ccccc1)C(=O)c1nccs1` the AUC(0-inf) was 129 ng·h/mL (female C57BL/6 mouse, plasma; intranasal, 5 mg/kg).
The half-life of `CC(=O)c1c(C)c2cnc(Nc3ccc(C4CCN(CCS(C)(=O)=O)CC4)cn3)nc2n(C2CCCC2)c1=O` is reported as 866 min (metabolic stability; rat, liver S9).
With `COc1cc(C(=O)c2nc(-c3cccc4[nH]ccc34)c[nH]2)cc(OC)c1OC` the half-life was over 1020 min (chemical stability; PBS; 5 µM, pH 6).
With `Cc1c2ccncc2c(C)c2c1[nH]c1ccccc12` the IC50 was 10.7 µM (NCI-H187; cell growth or viability, resazurin; 5 days).
`CC(C)CC(=O)OC[C@H]1O[C@@](C#N)(c2ccc3c(N)ncnn23)[C@H](O)[C@@H]1O` has a half-life of 0.761 min (metabolic stability; rat, blood; 5 µM, whole blood).
The AUC(0-inf) of `CC[C@H](C)[C@H](NC(=O)[C@H](Cc1ccccc1)NC(=O)[C@H](CCC(=O)O)NC(=O)[C@H](CCCCN)NC(=O)[C@H](C)NC(=O)[C@H](C)NC(=O)[C@H](CCC(N)=O)NC(=O)CNC(=O)[C@H](CCC(=O)O)NC(=O)[C@H](CC(C)C)NC(=O)[C@H](Cc1ccc(O)cc1)NC(=O)[C@H](CO)NC(=O)[C@H](CO)NC(=O)[C@@H](NC(=O)[C@H](CC(=O)O)NC(=O)[C@H](CO)NC(=O)[C@@H](NC(=O)[C@H](Cc1ccccc1)NC(=O)[C@@H](NC(=O)CNC(=O)[C@H](CCC(=O)O)NC(=O)[C@H](C)NC(=O)N(N)Cc1c[nH]cn1)[C@@H](C)O)[C@@H](C)O)C(C)C)C(=O)N[C@@H](C)C(=O)N[C@@H](Cc1c[nH]c2ccccc12)C(=O)N[C@@H](CC(C)C)C(=O)N[C@H](C(=O)N[C@@H](CCCNC(=N)N)C(=O)NCC(=O)N[C@@H](CCCNC(=N)N)C(=O)NCC(=O)O)C(C)C` is reported as 2400 ng·h/mL (male CD-1 mouse, plasma; intravenous, 1 mg/kg, single dose).
`CC(C)=CCC[C@](C)(O[C@@H]1O[C@H](CO)[C@@H](O)[C@H](O)[C@H]1O)[C@H]1CC[C@]2(C)[C@@H]1[C@H](O)C[C@@H]1[C@@]3(C)CC[C@H](O)C(C)(C)[C@@H]3CC[C@]12C` gave an AUC(0-t) of 1080 ng·h/mL (mouse, plasma; intravenous, 2 mg/kg).
`O=C(Nc1ccc([N+](=O)[O-])cc1Cl)c1cc(Cl)ccc1O` gave a CC50 of 8.73 µM (HeLa-ACE2; cell growth or viability, ATP luminescence; 72 h).
`Cc1[nH]c(C)c(S(=O)(=O)Nc2ccc(S(F)(F)(F)(F)F)cc2)c1C(=O)N1CCC(F)(F)C1` gave a half-life of 17.6 min (metabolic stability; rat, liver microsomes).
